Experimental data of several laboratories.
Each line is one published result; the experiments were not run side by side.
NTRK3: NT-3 growth factor receptor (NTRK3, Homo sapiens, UniProt Q16288)
PLA2G5: Phospholipase A2 group V (PLA2G5, Homo sapiens, UniProt P39877)
MDH2: Malate dehydrogenase, mitochondrial (MDH2, Sus scrofa, UniProt P00346)
CYP2C9: Cytochrome P450 2C9 (CYP2C9, Homo sapiens, UniProt P11712)
ACVR1: Activin receptor type-1 (ACVR1, Homo sapiens, UniProt Q04771)
CXCR4: C-X-C chemokine receptor type 4 (CXCR4, Homo sapiens, UniProt P61073)
CDK9 with cyclin T1: Cyclin-dependent kinase 9, with cyclin T1 (CDK9, Homo sapiens, UniProt P50750)

Cc1n[nH]c2nncnc12  IC50 (deoD (Escherichia coli, UniProt P0ABP8); enzyme activity; inhibitor; pH 7): ~700 µM
COc1ccc2c(Oc3ccc4c(C(=O)Nc5ccccc5N)cccc4c3)ccnc2c1  IC50 (RAC-alpha serine/threonine-protein kinase (AKT1, Homo sapiens, UniProt P31749); enzyme activity; inhibitor): > 0.5 µM
CNC(=O)c1cc2c(Oc3ccc(NC(=O)C4(C(=O)Nc5ccc(F)cc5)CC4)cc3)ccnc2cc1OC  IC50 (NTRK3; enzyme activity; inhibitor; radiometric): 0.01 µM
CC1=C(/C=C/C(C)=C/C=C/C(C)=C/C(=O)O)C(C)(C)CCC1  IC50 (Prothrombin (Rattus norvegicus, UniProt P18292); enzyme activity; inhibitor): 163 µM
O=C(O)/C=C/c1ccc(O)c(O)c1  IC50 (PLA2G5; enzyme activity; inhibitor; Ellman): 26.8 µM
Nc1ccc(S(=O)(=O)Nc2ccc(-c3nc4cc(NS(=O)(=O)c5ccc(N)cc5)ccc4o3)cc2)cc1  IC50 (MDH2; enzyme activity; inhibitor): > 62.5 µM
Nc1nc(N)c2nc(CNc3cccc4ccccc34)cnc2n1  IC50 (CYP2C9; enzyme activity; inhibitor; luciferase): 11 µM
Nc1ncnc2c1c(Cc1cccc3ccccc13)nn2CC1CCNCC1  IC50 (Proto-oncogene tyrosine-protein kinase Src (SRC, Homo sapiens, UniProt P12931); enzyme activity; inhibitor): > 20 µM
Cc1cnc(-c2ccc(-c3ccc(NC(=O)Nc4c(F)cc(F)cc4F)cc3F)c3c2C(=O)NC3)[nH]1  IC50 (NTRK3; enzyme activity; inhibitor): 0.0007 µM
CC(C)(C)n1nc(-c2cnc3cc(OC4CC4)ccc3c2)c(C(N)=O)c1N  IC50 (ACVR1; cell-free assay): > 10 µM
CCS(=O)(=O)c1ncc(N(Cc2ccccc2)Cc2ccco2)c(C(=O)Nc2ccc(C)cc2)n1  IC50 (CXCR4; β-arrestin recruitment; antagonist): 25 µM
O=C(O)c1cc(O)c(O)c(O)c1  IC50 (PLA2G5; enzyme activity; inhibitor; Ellman): 9.79 µM
O=C(Nc1ccn(Cc2ccc(O)cc2C(F)(F)F)n1)c1c(F)cccc1F  IC50 (Voltage-dependent T-type calcium channel subunit alpha-1H (CACNA1H, Homo sapiens, UniProt O95180); ion current; inhibitor): > 10 µM
C/C(=C\C(=O)OCCCCCCCCC(=O)O)C[C@@H]1OC[C@H](C[C@@H]2O[C@H]2[C@@H](C)[C@H](C)O)[C@@H](O)[C@H]1O  IC50 (CXCR4; calcium signal; antagonist): > 100 µM
O=C(Nc1ccc2[nH]nc(-c3ccncc3)c2c1)[C@@H]1CCN(CC(=O)N2CCN(c3ccc(-c4ncccn4)cc3)CC2)C1  IC50 (Mitogen-activated protein kinase 3 (MAPK3, Homo sapiens, UniProt P27361); enzyme activity; inhibitor; radiometric): 0.0042 µM
COc1ccc(S(=O)(=O)Nc2ccc3oc(-c4ccc(NS(=O)(=O)c5cc(F)ccc5OC)cc4)nc3c2)cc1  IC50 (MDH2; enzyme activity; inhibitor): > 62.5 µM
CC(=O)NS(=O)(=O)c1ccc(NC(=O)C=CC(=O)O)cc1  IC50 (Dipeptidyl peptidase 4 (DPP4, Homo sapiens, UniProt P27487); enzyme activity; inhibitor; fluorescence): 59.3 µM
O=S(=O)(Nc1ccc(-c2nc3cc(NS(=O)(=O)c4cccc(C(F)(F)F)c4)ccc3o2)cc1)c1cccc(C(F)(F)F)c1  IC50 (MDH2; enzyme activity; inhibitor): > 62.5 µM
O=P([O-])(O)C(O)(C[n+]1cccc(-c2ccccc2)c1)P(=O)(O)O (stereo not drawn)  IC50 (Geranylgeranyl pyrophosphate synthase (GGPS1, Homo sapiens, UniProt O95749); enzyme activity; inhibitor): 15.8 µM
C=CC(=O)Nc1ccc(N2CCC[C@@H](Nc3ncc(Cl)c(-c4c[nH]c5ccccc45)n3)C2)c(F)c1  IC50 (CDK9 with cyclin T1; enzyme activity; inhibitor; FRET): 0.436 µM
O=C(O)c1cccc(SCc2cccc(Nc3ncc4c(-c5ccc(N6CCOCC6)cc5)[nH]nc4n3)c2)c1  IC50 (Cyclin-dependent kinase 1, with cyclin B (CDK1, Homo sapiens, UniProt P06493); enzyme activity; inhibitor): > 200 µM
COc1ccc(-c2nn3c(C)nnc3s2)cc1  IC50 (DNA dC->dU-editing enzyme APOBEC-3A (Homo sapiens, UniProt P31941); enzyme activity; inhibitor): > 100 µM
CCc1ccc(NC(=O)c2nc(S(C)(=O)=O)ncc2N(Cc2ccccc2)Cc2ccco2)cc1  IC50 (CXCR4; β-arrestin recruitment; antagonist): 13 µM
O=S(=O)(Nc1ccc(-c2nc3cc(NS(=O)(=O)c4ccc(F)cc4)ccc3o2)cc1)c1ccc(F)cc1  IC50 (MDH2; enzyme activity; inhibitor): > 62.5 µM
Cc1cccc(C)c1NC(=O)c1nc(S(C)(=O)=O)ncc1N(Cc1ccccc1)Cc1ccco1  IC50 (CXCR4; β-arrestin recruitment; antagonist): 316 µM
Cc1ccc(S(=O)(=O)Nc2ccc(-c3nc4ccc(NS(=O)(=O)c5ccc(C)cc5)cc4[nH]3)cc2)cc1  IC50 (MDH2; enzyme activity; inhibitor): > 62.5 µM
CC(=O)c1ccc(/N=N/c2cc(/C=C/C(=O)O)ccc2O)cc1  IC50 (PLA2G5; enzyme activity; inhibitor; Ellman): 42.5 µM
CCc1ccc(OCc2nnc(SCc3nc(C)no3)n2Cc2ccccc2)cc1  IC50 (CXCR4; β-arrestin recruitment): 50 µM
O=S(=O)(Nc1ccc(-c2nc3cc(NS(=O)(=O)c4ccc(Cl)s4)ccc3o2)cc1)c1ccc(Cl)c(C(F)(F)F)c1  IC50 (MDH2; enzyme activity; inhibitor): > 62.5 µM
O=c1cc(-c2ccccc2)oc2c1ccc1ccccc12  IC50 (CDK9 with cyclin T1; enzyme activity; inhibitor; ADP detection): > 100 µM
COc1c(Br)cccc1C(=O)Nc1ccc(Sc2nc3ccccc3s2)cc1  IC50 (MDH2; enzyme activity; inhibitor): > 62.5 µM
CC(C)(C)n1nc(-c2ccc3nc(OC4CC4)ccc3c2)c(C(N)=O)c1N  IC50 (ACVR1; cell-free assay): > 10 µM
CCN1CCN(Cc2ccc(NC(=O)c3ccc(C)c(NC(=O)c4cncc(-c5cccs5)c4)c3)cc2C(F)(F)F)CC1  IC50 (Ephrin type-A receptor 2 (EPHA2, Homo sapiens, UniProt P29317); enzyme activity; inhibitor; ADP detection): 0.419 µM
COc1ccc2cc3[n+](cc2c1OC)CCc1cc2c(cc1-3)OCO2  IC50 (CYP2C9; enzyme activity; inhibitor): 0.7 µM
NCc1ccc(Nc2ncc(F)c(Nc3ccccc3)n2)cc1  IC50 (ACVR1; enzyme activity; inhibitor; lysate): > 10 µM
N=C(N)NCCCC[C@@H]1NC(=O)CCSSC[C@@H](C(N)=O)NC(=O)[C@@H]2CCCN2C(=O)[C@H](Cc2c[nH]c3ccccc23)NC(=O)[C@H](CC(=O)O)NC(=O)CNC1=O  IC50 (CXCR4; β-arrestin recruitment; antagonist): > 30 µM
COc1ccccc1S(=O)(=O)Nc1ccc(-c2nc3cc(NS(=O)(=O)c4ccccc4OC)ccc3o2)cc1  IC50 (MDH2; enzyme activity; inhibitor): > 62.5 µM
CCS(=O)(=O)c1ncc(N(Cc2ccco2)Cc2ccco2)c(C(=O)Nc2c(C)cccc2C)n1  IC50 (CXCR4; β-arrestin recruitment; antagonist): 13 µM
CCn1ncc2c1-c1cnc(N)c(c1)O[C@H](C)c1cc(F)ccc1-c1nn(C)nc1C2  IC50 (NTRK3; enzyme activity; inhibitor; radiometric): 0.154 µM
O=c1cc(-c2ccc3c(c2)OCO3)oc2c1ccc1occc12  IC50 (CDK9 with cyclin T1; enzyme activity; inhibitor; ADP detection): 31.4 µM
c1ccc(-n2cc(CCN(Cc3nc(C4CC4)no3)Cc3nc(C4CC4)no3)cn2)cc1  IC50 (CXCR4; β-arrestin recruitment): 200 µM
COC(=O)C1CCN(C(=O)c2ccc(N(Cc3ccccc3)Cc3cnc4nc(N)nc(N)c4n3)cc2)CC1  IC50 (CYP2C9; enzyme activity; inhibitor; luciferase): 0.316 µM
